Experimental data from ChEMBL document CHEMBL1138900, “2,5-diketopiperazines as potent, selective, and orally bioavailable oxytocin antagonists. 3. Synthesis, pharmacokinetics, and in vivo potency” (J Med Chem, 2006).
pIC50, pKi: −log10 of the molar value. Converted amounts (≈) assume the structure as drawn. Where a SMILES comes first, the peptide text is derived from it. Bridges are numbered along the chain shown (N, C = ends). [ ]: non-standard residue; d: D form. Orn = NCCC[C@H](N)C(=O)O; Mpa = O=C(O)CCS

Columns and labels:
[1] = Lipophilicity, log D by CHI method; type: physicochemical; conditions: read-out: Log D
How it was run: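 Lipophilicity determined by an HPLC-based method.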

[2] = Solubility of the compound; type: physicochemical
How it was run: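 Aqueous solubility (mg mL⁻¹) measured by precipitation followed by HPLC.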

[3] = Oral bioavailability in rat; type: ADME, organism-based; conditions: in vivo
[4] = AUC in rat; type: ADME, organism-based; design: concentration or dose not given beside the values; conditions: plasma
How it was run: (§1)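 Rat pharmacokinetics, n = 4; dosed at 5 mg/kg in 5% DMSO/95% PEG400. AUC in ng·h mL⁻¹, clearance in mL min⁻¹ kg⁻¹, half-life in h.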

Oxytocin receptor [5] = biological target: T1, Oxytocin receptor (Homo sapiens, UniProt P30559); test: Displacement of [3H]oxytocin from human OTR
T1 sequence (P30559 whole entry): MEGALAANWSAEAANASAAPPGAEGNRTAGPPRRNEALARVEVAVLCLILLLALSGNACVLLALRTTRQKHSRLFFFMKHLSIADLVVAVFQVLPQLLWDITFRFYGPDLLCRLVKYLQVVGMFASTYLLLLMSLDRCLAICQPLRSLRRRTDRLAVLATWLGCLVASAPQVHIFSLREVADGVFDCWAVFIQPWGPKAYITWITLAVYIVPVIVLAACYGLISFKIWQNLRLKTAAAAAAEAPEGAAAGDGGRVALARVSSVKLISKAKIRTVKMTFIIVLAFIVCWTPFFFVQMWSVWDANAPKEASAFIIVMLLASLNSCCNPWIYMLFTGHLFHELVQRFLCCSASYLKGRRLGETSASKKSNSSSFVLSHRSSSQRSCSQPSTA

[6] = Clearance in rat; type: ADME, organism-based; conditions: in vivo; how it was run: as §1
[7] = AUC in dog; type: ADME, organism-based, Canis lupus familiaris; design: concentration or dose not given beside the values; conditions: plasma
How it was run: (§2)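 Dog pharmacokinetics, n = 3; dosed at 0.6 mg/kg in 5% DMSO/95% PEG400. AUC reported as ng·h mL⁻¹ and clearance as mL min⁻¹ kg⁻¹.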

[8] = Oral bioavailability in dog; type: ADME, organism-based, Canis lupus familiaris; conditions: in vivo
[9] = Clearance in dog; type: ADME, organism-based, Canis lupus familiaris; conditions: in vivo; how it was run: as §2
Cytochrome P450 2C9 = Cytochrome P450 2C9 (Homo sapiens, UniProt P11712); test: Inhibition of CYP450 2C9 transfected in human microsome; type: ADME
Cytochrome P450 2C9, sequence (P11712 whole entry): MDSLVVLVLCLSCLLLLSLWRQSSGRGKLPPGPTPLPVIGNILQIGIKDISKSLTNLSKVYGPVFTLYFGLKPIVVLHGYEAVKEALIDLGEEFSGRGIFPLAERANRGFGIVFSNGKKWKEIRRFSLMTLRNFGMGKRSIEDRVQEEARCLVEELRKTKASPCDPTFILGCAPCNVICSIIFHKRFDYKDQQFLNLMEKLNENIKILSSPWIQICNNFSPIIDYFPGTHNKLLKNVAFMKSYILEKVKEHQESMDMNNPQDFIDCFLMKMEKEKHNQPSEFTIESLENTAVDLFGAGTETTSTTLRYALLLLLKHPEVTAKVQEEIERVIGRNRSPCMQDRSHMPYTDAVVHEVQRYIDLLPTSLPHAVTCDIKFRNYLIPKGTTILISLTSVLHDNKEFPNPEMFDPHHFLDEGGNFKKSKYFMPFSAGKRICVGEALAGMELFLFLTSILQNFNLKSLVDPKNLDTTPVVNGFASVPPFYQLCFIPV
How it was run: (§3)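 Recombinant human CYP isozymes, with reaction progress followed by fluorogenic substrates; DEF and 7-benzyloxyquinoline used as CYP3A4 substrates. Compounds dissolved at 1.65 mM in DMSO/methanol and serially diluted to give IC50 (μM). A positive control run for each isozyme.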

Vasopressin V2 receptor = Vasopressin V2 receptor (Homo sapiens, UniProt P30518); test: Displacement of vasopressin from human V2R
Vasopressin V2 receptor, sequence (P30518 whole entry): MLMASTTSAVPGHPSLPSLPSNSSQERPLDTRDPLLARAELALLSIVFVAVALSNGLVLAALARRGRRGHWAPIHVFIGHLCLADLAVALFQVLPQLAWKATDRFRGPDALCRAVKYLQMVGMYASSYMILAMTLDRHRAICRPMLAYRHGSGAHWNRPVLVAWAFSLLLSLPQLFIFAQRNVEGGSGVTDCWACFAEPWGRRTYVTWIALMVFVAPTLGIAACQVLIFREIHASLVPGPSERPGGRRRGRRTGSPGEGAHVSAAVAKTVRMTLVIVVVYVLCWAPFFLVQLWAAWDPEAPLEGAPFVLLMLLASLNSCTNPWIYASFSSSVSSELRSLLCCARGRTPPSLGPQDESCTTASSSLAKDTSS

Cytochrome P450 2C19 = Cytochrome P450 2C19 (Homo sapiens, UniProt P33261); test: Inhibition of CYP450 2C19 transfected in human microsome; type: ADME; how it was run: as §3
Cytochrome P450 2C19, sequence (P33261 whole entry): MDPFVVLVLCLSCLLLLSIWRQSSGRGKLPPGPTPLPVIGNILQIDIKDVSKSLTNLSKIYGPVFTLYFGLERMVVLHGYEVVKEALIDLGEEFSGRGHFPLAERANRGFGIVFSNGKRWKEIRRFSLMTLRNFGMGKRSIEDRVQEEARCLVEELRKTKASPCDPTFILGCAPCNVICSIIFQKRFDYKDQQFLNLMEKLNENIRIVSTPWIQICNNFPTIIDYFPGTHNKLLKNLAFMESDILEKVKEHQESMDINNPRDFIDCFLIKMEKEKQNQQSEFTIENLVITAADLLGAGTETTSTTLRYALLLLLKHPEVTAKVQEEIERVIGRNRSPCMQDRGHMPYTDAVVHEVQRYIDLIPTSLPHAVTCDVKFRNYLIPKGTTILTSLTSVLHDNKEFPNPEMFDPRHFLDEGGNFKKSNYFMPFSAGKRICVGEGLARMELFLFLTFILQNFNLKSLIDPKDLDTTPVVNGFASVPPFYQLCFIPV

[10] = Half life in dog; type: ADME, organism-based, Canis lupus familiaris; conditions: in vivo
Oxytocin receptor [11] = biological target: T1, Oxytocin receptor; test: […] activity at human OTR expressed in CHO cells assessed as inhibition of oxytocin-induced calcium mobilization by FLIPR assay; type: functional, cell-based
Vasopressin V1b receptor = biological target: T2, Vasopressin V1b receptor (Homo sapiens, UniProt P47901); test: Displacement of vasopressin from human V1bR
T2 sequence (P47901 whole entry): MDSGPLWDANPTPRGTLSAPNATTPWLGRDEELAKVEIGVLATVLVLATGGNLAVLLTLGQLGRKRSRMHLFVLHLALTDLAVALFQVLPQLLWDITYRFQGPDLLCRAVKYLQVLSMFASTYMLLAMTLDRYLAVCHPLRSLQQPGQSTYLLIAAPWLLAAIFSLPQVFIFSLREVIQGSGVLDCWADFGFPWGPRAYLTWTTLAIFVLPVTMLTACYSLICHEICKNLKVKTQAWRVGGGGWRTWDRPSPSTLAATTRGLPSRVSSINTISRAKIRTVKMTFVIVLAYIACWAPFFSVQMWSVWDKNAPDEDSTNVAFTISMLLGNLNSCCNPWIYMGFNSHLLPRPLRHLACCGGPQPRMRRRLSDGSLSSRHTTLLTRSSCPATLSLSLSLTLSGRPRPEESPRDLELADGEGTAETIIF

Cytochrome P450 3A4 [12] = biological target: T3, Cytochrome P450 3A4 (Homo sapiens, UniProt P08684); test: Inhibition of CYP450 3A4 transfected in human microsome using PPR fluorogenic substrate; type: ADME, microsomes
T3 sequence (P08684 whole entry): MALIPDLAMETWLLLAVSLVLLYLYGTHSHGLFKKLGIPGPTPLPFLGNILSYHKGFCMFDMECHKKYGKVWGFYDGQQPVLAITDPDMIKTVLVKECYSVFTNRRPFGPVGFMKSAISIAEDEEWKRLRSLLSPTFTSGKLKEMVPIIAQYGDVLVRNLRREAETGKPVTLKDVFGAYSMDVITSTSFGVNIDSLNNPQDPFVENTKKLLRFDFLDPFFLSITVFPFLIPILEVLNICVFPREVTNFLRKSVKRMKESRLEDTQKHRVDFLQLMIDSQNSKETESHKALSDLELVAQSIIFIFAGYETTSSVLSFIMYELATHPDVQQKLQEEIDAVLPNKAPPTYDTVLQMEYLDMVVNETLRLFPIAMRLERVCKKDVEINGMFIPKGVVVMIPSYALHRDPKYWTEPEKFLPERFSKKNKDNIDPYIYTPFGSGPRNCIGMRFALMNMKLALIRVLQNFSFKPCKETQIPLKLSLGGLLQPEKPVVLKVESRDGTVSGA

Oxytocin receptor [13] = biological target: T1, Oxytocin receptor; test: Antagonist activity against human OTR expressed in CHO cells measured as calcium influx by FLIPR assay; type: functional, cell-based
Cytochrome P450 1A2 = biological target: T4, Cytochrome P450 1A2 (Homo sapiens, UniProt P05177); test: Inhibition of CYP450 1A2 transfected in human microsome; type: ADME; how it was run: as §3
T4 sequence (P05177 whole entry): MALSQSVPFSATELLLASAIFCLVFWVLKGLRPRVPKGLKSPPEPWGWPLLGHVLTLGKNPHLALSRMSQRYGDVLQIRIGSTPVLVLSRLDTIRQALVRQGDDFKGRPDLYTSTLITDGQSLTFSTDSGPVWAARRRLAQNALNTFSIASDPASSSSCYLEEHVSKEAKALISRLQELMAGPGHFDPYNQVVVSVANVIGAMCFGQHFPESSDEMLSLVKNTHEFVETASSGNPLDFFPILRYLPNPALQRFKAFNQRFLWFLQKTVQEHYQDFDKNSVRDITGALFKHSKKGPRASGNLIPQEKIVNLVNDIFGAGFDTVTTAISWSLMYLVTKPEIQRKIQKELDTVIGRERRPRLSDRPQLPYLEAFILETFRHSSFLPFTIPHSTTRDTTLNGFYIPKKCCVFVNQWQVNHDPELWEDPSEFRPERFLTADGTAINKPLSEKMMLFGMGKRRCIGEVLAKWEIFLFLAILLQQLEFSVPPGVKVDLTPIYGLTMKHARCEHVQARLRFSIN

[14] = Volume of distribution in rat; type: ADME, organism-based; conditions: in vivo, read-out: Vdss
Rattus norvegicus = test: Reduction in oxytocin-induced uterine contraction in iv dosed anaesthetized rat; type: functional, organism-based; conditions: for pIC50: Rattus norvegicus
How it was run: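 Anaesthetized rats; uterine contractions elicited by iv oxytocin at a standard dose of 0.3 ug/kg. Test compound then given iv in rising doses (0.1, 0.3, 1 mg/kg) and the fall in contractility recorded. Plasma IC50 taken as the plasma concentration giving 50% inhibition of the response to the standard oxytocin dose.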

Vasopressin V1a receptor = Vasopressin V1a receptor (Homo sapiens, UniProt P37288); test: Displacement of vasopressin from human V1aR
Vasopressin V1a receptor, sequence (P37288 whole entry): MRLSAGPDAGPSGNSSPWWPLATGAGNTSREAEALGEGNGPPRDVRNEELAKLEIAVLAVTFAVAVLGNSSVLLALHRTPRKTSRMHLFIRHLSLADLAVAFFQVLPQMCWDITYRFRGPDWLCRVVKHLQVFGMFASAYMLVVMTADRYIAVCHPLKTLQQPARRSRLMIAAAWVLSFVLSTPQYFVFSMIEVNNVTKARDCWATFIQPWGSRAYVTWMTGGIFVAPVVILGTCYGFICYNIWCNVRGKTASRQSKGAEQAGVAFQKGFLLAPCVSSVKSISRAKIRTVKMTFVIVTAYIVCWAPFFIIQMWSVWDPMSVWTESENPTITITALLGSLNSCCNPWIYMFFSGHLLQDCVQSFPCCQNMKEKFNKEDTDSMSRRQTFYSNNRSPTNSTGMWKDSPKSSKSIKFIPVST

[15] = Half life in rat; type: ADME, organism-based; conditions: in vivo; how it was run: as §1
Cytochrome P450 3A4 [16] = biological target: T3, Cytochrome P450 3A4; test: Inhibition of CYP450 3A4 transfected in human microsome using DEF fluorogenic substrate; type: ADME, microsomes; how it was run: as §3
Cytochrome P450 2D6 = Cytochrome P450 2D6 (Homo sapiens, UniProt P10635); test: Inhibition of CYP450 2D6 transfected in human microsome using DEF fluorogenic substrate; type: ADME, microsomes; how it was run: as §3
Cytochrome P450 2D6, sequence (P10635 whole entry): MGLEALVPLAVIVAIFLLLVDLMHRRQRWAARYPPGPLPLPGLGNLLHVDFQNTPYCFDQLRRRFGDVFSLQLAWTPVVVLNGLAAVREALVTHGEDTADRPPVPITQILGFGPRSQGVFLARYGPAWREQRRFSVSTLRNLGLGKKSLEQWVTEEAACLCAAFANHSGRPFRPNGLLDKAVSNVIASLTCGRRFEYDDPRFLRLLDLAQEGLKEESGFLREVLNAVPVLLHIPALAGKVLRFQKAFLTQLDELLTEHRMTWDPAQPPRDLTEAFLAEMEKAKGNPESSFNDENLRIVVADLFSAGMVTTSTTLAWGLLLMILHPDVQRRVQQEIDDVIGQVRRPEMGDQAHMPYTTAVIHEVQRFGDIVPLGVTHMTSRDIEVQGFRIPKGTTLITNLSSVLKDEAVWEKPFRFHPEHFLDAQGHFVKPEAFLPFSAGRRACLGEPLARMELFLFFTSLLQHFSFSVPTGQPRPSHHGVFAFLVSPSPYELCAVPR

Oxytocin receptor [17] = biological target: T5, Oxytocin receptor (Rattus norvegicus, UniProt P70536); test: Displacement of [3H]oxytocin from rat OTR
T5 sequence (P70536 whole entry): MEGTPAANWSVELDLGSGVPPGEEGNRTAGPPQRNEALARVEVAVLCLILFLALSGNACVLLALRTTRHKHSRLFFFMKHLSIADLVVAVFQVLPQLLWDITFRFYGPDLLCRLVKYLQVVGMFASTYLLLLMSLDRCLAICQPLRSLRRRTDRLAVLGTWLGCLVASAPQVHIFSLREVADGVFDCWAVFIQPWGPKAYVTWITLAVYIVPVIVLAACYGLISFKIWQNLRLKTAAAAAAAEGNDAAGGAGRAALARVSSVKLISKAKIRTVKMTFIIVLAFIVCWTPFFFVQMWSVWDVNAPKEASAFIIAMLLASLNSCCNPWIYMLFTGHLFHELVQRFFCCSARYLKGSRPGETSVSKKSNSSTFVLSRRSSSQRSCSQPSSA

[18] = Volume of distribution in dog; type: ADME, organism-based, Canis lupus familiaris; conditions: in vivo, read-out: Vdss

Row | SMILES | chromatographic logD [1] | solubility [2] [µg/mL] | bioavailability [3] [%] | AUC [4] [ng·h/mL] | pKi (Oxytocin receptor [5]) | clearance [6] [mL/min/kg] | AUC [7] [ng·h/mL] | bioavailability [8] [%] | clearance [9] [mL/min/kg] | Activity (Rattus norvegicus) [mg/kg] | pIC50 (Rattus norvegicus) | pKi (Oxytocin receptor [17]) | also measured
1 | CC(C)C[C@@H]1C(=O)N[C@H](C2Cc3ccccc3C2)C(=O)N1[C@@H](C(=O)O)c1ccc(F)cc1F | 1.7 | 216 (≈ 473 µM) | 30 | 805 | 9.20 | 53 | 23 | 5 | 21 |  |  |  | 
2 | CC(C)C[C@@H]1C(=O)N[C@H](C2Cc3ccccc3C2)C(=O)N1[C@@H](C(=O)N(C)C)c1ccc(F)cc1F | 3.3 | 83 (≈ 172 µM) | 53 |  | 9.20 | 15 | 770 | 51 | 7 | 0.22 | 6.64 | 8.00 | pIC50 (Cytochrome P450 2C9): 4.31; pKi (Vasopressin V2 receptor): 6.50; pIC50 (Cytochrome P450 2C19): < 4.00; half-life [10]: 2.1 h; pIC50 (Oxytocin receptor [11]): 8.43; pKi (Vasopressin V1b receptor): < 5.20; pIC50 (Cytochrome P450 3A4 [12]): 4.21; pKi (Oxytocin receptor [13]): 8.80; pIC50 (Cytochrome P450 1A2): 4.19; Vd [14]: 1.2 L/kg; pKi (Vasopressin V1a receptor): < 5.20; half-life [15]: 1.1 h; pIC50 (Cytochrome P450 3A4 [16]): 4.05; pIC50 (Cytochrome P450 2D6): < 4.00; Vd [18]: 1.1 L/kg
3 | CC(C)C[C@@H]1C(=O)N[C@H](C2Cc3ccccc3C2)C(=O)N1[C@@H](C(=O)N1CCC1)c1ccc(F)cc1F | 3.3 | 1 (≈ 2.02 µM) | 17 | 660 | 9.20 | 22 | 710 | 37 | 4 |  |  |  | 
4 | CNC(=O)[C@@H](c1ccc(F)cc1F)N1C(=O)[C@@H](C2Cc3ccccc3C2)NC(=O)[C@H]1CC(C)C | 2.9 | 89 (≈ 190 µM) | 98 | 3690 | 9.40 | 32 | 82 | 11 | 13 |  |  |  | 
5 | CCOc1ccc(C[C@H]2NC(=O)CCSSC[C@@H](C(=O)N3CCC[C@H]3C(=O)N[C@@H](CCCN)C(=O)NCC(N)=O)NC(=O)[C@H](CC(N)=O)NC(=O)[C@H]([C@@H](C)O)NC(=O)[C@H]([C@@H](C)CC)NC2=O)cc1 [ATOSIBAN] ([Mpa][dY](Et)ITNCP[Orn]G-NH2; disulfide 1-6) |  |  |  |  | 7.40 |  |  |  |  | 0.63 | 6.73 | 7.40 | 
